Data on three compounds can be found in paper PMC7790458 (Journal of the American Chemical Society, 2020).

By MIC is commonly meant the least concentration at which growth counts as inhibited. The low end stands for greater potency, the high end for weaker potency.

The test system of one series is E. coli ΔbamBΔtolC. As to the kind of experiment: MIC, CLSI broth microdilution. The following applies: MH-II broth with dipyridyl. Format: cell-based. For orientation: Broth dilution looks for growth in wells or tubes with falling amounts of substance.
Series [1] in a line: Cleavage of acc peptide by human serum. Format: in vitro ADME. The following applies: fluorescence (Figure S8). The procedure, abridged:
(§1)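 Substrate is an N-acetylated peptide with 7-amino-4-carbamoylmethylcoumarin (acc) coupled directly to the P1 residue as an antibiotic surrogate, made by solid-phase synthesis. The substrate is incubated in human or mouse serum, and cleavage is followed as release of free fluorescent amino coumarin.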

The test system of series [2] is periplasmic extract of E. coli K12 MG1655. As to the kind of experiment: acc release from fluorogenic peptides in periplasmic extract. Format: biochemical. The following applies: HPLC analysis (Figure S9).
Series [3] is described as follows: Cleavage of acc peptide by mouse serum. The class given is in vitro ADME. As to conditions: compared with human serum. The procedure, abridged:
as §1

In the next series the test system is E. coli ΔsurA. Put plainly: MIC, CLSI broth microdilution. Format: cell-based. The following applies: MH-II broth with dipyridyl.
The subject of another series is S. aureus Newman. Put plainly: MIC, CLSI broth microdilution. Format: cell-based. The following applies: MH-II broth with dipyridyl.

`CC(=O)NC[C@H]1CN(c2ccc(N3CCN(C(=O)CO)CC3)c(F)c2)C(=O)O1` [eperezolid]: the MIC entry against E. coli ΔbamBΔtolC is “susceptible”.
For Ac-WSPKYM-acc [compound 1], the “half-life of acc release” value in series [1] fell in the range of 3 to 4 h. The “substrate consumption at the end of the reaction” value in series [2] was “fully consumed”. In series [3], the “cleavage by mouse serum” value is recorded as “cleaved more rapidly”.
As for eperezolid-NH2 [compound 5], the values for the MIC against E. coli ΔsurA, in the series with S. aureus Newman and against E. coli ΔbamBΔtolC were 43 µM, 43 µM and above 171 µM, respectively.
